Measurements: ChEMBL document CHEMBL3046036, “Bioactivity of the fungal metabolite (8R,16R)-(-)-pyrenophorin on graminaceous plants” (J Agric Food Chem, 2005)

Columns and labels:
Details in all cases: in vivo
Avena sativa = experiment: Effect on chlorophyll content in Avena sativa assessed as chlorophyll dissipation rate at 20 degC in the dark at 320 uM relative to control
Avena fatua = experiment: Effect on chlorophyll content in Avena fatua assessed as chlorophyll dissipation rate at 20 degC in the dark at 320 uM relative to control
Hordeum vulgare = experiment: Effect on chlorophyll content in Hordeum vulgare (barley) assessed as chlorophyll dissipation rate at 20 degC and 12 hr photoperiod at 320 uM relative to control; assay type: ADME, organism-based
Summary of the method: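 Leaf sections were treated with 320 µM metabolite and incubated in the dark at 20 °C, with 16 tubes per treatment. Every 12 h, segments from one tube were split into four tubes and extracted in DMSO at 65 °C for 30 min. Extracts were read at A665, tissue was dried at 105 °C and weighed, and chlorophyll was expressed as A665 per g dry weight.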

Triticum aestivum = experiment: Effect on chlorophyll content in Triticum aestivum (wheat) assessed as chlorophyll dissipation rate at 20 degC in the dark at 320 uM relative to control
Avena sterilis = experiment: Effect on chlorophyll content in Avena sterilis assessed as chlorophyll dissipation rate at 20 degC in the dark at 320 uM relative to control

Measured: Activity

C[C@@H]1CC[C@H](O)/C=C/C(=O)O[C@H](C)CC[C@H](O)/C=C/C(=O)O1 [(5S,8R,13S,16R)-(-)-PYRENOPHOROL]
Non-toxic: Avena sativa | Avena fatua | Hordeum vulgare | Triticum aestivum | Avena sterilis
